The source made the active and inactive calls. No cut-off for these calls is given here.
Experiments:
[1] = Half life in human at 400 mg, po administered for 8 days by LC-MS/MS analysis; assay type: ADME, organism-based; conditions: in vivo, time 8 day
Summary of the method: (§1)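 Steady-state plasma sampling on cycle 1 day 8 in patients, predose and 0.25, 0.5, 0.75, 1, 2, 4 and 6 h post-dose, into lithium heparin. Plasma was stored at -80°C. Drug was quantified by validated LC-MS/MS against a stable labeled internal standard, using only values at or above LLOQ and nominal sampling times.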

[2] = AUC(0 to 12 hrs) in human at 175 mg, po administered for 8 days by LC-MS/MS analysis; assay type: ADME, organism-based; conditions: in vivo, time 8 day; summary of the method: as §1
[3] = AUC(0 to 12 hrs) in human at 100 mg, po administered for 8 days by LC-MS/MS analysis; assay type: ADME, organism-based; conditions: in vivo, time 8 day; summary of the method: as §1
[4] = Terminal elimination half life in human at 100 mg, po administered for 8 days by LC-MS/MS analysis; assay type: ADME, organism-based; conditions: in vivo, time 8 day, read-out: LambdaZ (converted)
[5] = Half life in human at 175 mg, po administered for 8 days by LC-MS/MS analysis; assay type: ADME, organism-based; conditions: in vivo, time 8 day; summary of the method: as §1
[6] = Tmax in human at 175 mg, po administered for 8 days by LC-MS/MS analysis; assay type: ADME, organism-based; conditions: in vivo, time 8 day
Summary of the method: (§2)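 Patient plasma sampled on cycle 1 day 8 at predose and 0.25, 0.5, 0.75, 1, 2, 4 and 6 h post-dose, in lithium heparin. […] Tmax read directly from each individual's data; summarized descriptively.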

[7] = Cmax in human at 250 mg, po administered for 8 days by LC-MS/MS analysis; assay type: ADME, organism-based; conditions: in vivo, time 8 day; summary of the method: as §1
[8] = AUC(0 to infinity) in human at 250 mg, po administered for 8 days by LC-MS/MS analysis; assay type: ADME, organism-based; conditions: in vivo, time 8 day; summary of the method: as §1
[9] = Tmax in human at 250 mg, po administered for 8 days by LC-MS/MS analysis; assay type: ADME, organism-based; conditions: in vivo, time 8 day; summary of the method: as §2
[10] = Drug exposure in human administered for 6 hrs by LC-MS/MS analysis; assay type: ADME; conditions: po, dose 100-400 mg
[11] = Apparent oral clearance in human at 250 mg, po administered for 8 days by LC-MS/MS analysis; assay type: ADME, organism-based; conditions: in vivo, time 8 day; summary of the method: as §1
[12] = Half life in human at 100 mg, po administered for 8 days by LC-MS/MS analysis; assay type: ADME, organism-based; conditions: in vivo, time 8 day; summary of the method: as §1
[13] = AUC(0 to 12 hrs) in human at 100 mg, po BID administered for 8 days by LC-MS/MS analysis; assay type: ADME, organism-based; conditions: in vivo, time 8 day; summary of the method: as §1
[14] = AUC(0 to 6 hrs) in human at 175 mg, po administered for 8 days by LC-MS/MS analysis; assay type: ADME, organism-based; conditions: in vivo, time 8 day; summary of the method: as §1
[15] = Terminal elimination half life in human at 100 mg, po BID administered for 8 days by LC-MS/MS analysis; assay type: ADME, organism-based; conditions: in vivo, time 8 day, read-out: LambdaZ (converted)
[16] = AUC(0 to 24 hrs) in human at 250 mg, po administered for 8 days by LC-MS/MS analysis; assay type: ADME, organism-based; conditions: in vivo, time 8 day; summary of the method: as §1
[17] = AUC(0 to infinity) in human at 100 mg, po BID administered for 8 days by LC-MS/MS analysis; assay type: ADME, organism-based; conditions: in vivo, time 8 day; summary of the method: as §1
[18] = target: Tyrosine-protein kinase Blk (Homo sapiens, UniProt P51451); experiment: Inhibition of recombinant BLK (unknown origin) preincubated for 1 hr in presence of ATP by Z-Lyte assay
Sequence of Tyrosine-protein kinase Blk (P51451 whole entry): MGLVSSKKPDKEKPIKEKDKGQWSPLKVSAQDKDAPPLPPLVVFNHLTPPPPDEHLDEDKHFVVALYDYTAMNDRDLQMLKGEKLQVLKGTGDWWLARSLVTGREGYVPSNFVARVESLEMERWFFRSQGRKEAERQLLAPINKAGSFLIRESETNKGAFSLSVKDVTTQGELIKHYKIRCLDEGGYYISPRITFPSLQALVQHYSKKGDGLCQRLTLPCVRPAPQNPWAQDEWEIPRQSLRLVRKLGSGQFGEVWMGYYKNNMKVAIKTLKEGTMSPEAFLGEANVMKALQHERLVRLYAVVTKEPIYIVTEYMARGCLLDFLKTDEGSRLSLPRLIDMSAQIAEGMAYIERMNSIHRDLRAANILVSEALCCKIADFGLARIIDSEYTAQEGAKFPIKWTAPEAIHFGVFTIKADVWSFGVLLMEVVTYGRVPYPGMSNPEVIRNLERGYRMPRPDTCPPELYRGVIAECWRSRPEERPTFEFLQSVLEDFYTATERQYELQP
Summary of the method: (§3)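 Recombinant kinase activity was measured by Z'-LYTE with ATP at each enzyme's Km. Inhibitor came from a 10 mM DMSO stock and was tested at 10 concentrations. Compound was preincubated with kinase for 1 h before ATP addition started the reaction, for about 2 h total compound-kinase exposure. IC50 is from 2–3 independent experiments.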

[19] = Half life in human at 250 mg, po administered for 8 days by LC-MS/MS analysis; assay type: ADME, organism-based; conditions: in vivo, time 8 day; summary of the method: as §1
[20] = target: Tyrosine-protein kinase BTK (Homo sapiens) (UniProt Q06187); conditions: Platelet, dose 25-1000 nM, time 30.0 min
Sequence of Tyrosine-protein kinase BTK (Homo sapiens) (Q06187 whole entry): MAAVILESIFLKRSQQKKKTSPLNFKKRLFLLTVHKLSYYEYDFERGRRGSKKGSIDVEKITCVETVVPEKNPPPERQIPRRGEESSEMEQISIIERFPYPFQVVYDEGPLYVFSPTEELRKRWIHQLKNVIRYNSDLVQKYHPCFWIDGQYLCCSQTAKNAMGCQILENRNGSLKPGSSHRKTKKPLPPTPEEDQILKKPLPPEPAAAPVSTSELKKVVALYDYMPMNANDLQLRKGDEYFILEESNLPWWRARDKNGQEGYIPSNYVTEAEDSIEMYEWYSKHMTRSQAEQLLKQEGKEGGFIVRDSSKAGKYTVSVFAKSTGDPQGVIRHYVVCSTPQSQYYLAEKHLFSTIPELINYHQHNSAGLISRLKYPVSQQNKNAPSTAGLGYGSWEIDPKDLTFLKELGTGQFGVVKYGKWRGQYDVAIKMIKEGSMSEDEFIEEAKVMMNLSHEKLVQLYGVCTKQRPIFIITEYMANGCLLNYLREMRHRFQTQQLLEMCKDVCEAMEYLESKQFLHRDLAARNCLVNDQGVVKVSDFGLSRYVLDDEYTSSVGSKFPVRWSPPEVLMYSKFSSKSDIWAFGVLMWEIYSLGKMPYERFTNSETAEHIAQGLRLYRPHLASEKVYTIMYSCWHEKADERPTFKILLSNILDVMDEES

[21] = Apparent volume of distribution during terminal phase in human at 250 mg, po administered for 8 days by LC-MS/MS analysis; assay type: ADME, organism-based; conditions: in vivo, time 8 day, read-out: Vz/F; summary of the method: as §1
[22] = target: Tyrosine-protein kinase Fyn (Homo sapiens, UniProt P06241); experiment: Inhibition of recombinant FYN (unknown origin) preincubated for 1 hr […] by Z-Lyte assay; summary of the method: as §3
Sequence of Tyrosine-protein kinase Fyn (P06241 whole entry): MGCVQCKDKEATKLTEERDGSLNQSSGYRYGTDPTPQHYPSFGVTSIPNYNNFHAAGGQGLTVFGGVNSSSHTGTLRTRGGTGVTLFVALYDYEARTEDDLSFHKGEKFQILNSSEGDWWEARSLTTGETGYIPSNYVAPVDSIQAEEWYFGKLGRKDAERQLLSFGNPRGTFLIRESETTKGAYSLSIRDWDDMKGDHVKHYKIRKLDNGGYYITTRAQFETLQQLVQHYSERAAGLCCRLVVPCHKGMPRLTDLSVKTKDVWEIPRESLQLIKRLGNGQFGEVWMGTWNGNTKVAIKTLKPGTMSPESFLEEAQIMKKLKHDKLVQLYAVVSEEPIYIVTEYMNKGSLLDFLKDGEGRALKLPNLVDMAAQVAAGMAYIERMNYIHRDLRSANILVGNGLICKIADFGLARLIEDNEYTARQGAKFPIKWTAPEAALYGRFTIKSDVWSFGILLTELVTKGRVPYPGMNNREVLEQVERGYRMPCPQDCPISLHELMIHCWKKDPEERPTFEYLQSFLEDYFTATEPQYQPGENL

[23] = AUC(0 to infinity) in human at 100 mg, po administered for 8 days by LC-MS/MS analysis; assay type: ADME, organism-based; conditions: in vivo, time 8 day; summary of the method: as §1
[24] = AUC(0 to 6 hrs) in human at 400 mg, po administered for 8 days by LC-MS/MS analysis; assay type: ADME, organism-based; conditions: in vivo, time 8 day; summary of the method: as §1
[25] = AUC(0 to 24 hrs) in human at 100 mg, po administered for 8 days by LC-MS/MS analysis; assay type: ADME, organism-based; conditions: in vivo, time 8 day; summary of the method: as §1
[26] = Cmax in human at 175 mg, po administered for 8 days by LC-MS/MS analysis; assay type: ADME, organism-based; conditions: in vivo, time 8 day; summary of the method: as §1
[27] = Apparent volume of distribution during terminal phase in human at 175 mg, po administered for 8 days by LC-MS/MS analysis; assay type: ADME, organism-based; conditions: in vivo, time 8 day, read-out: Vz/F; summary of the method: as §1
[28] = target: Tyrosine-protein kinase Lyn (Homo sapiens, UniProt P07948); experiment: Inhibition of recombinant LYN (unknown origin) preincubated for 1 hr in presence of ATP by Z-Lyte assay; summary of the method: as §3
Sequence of Tyrosine-protein kinase Lyn (P07948 whole entry): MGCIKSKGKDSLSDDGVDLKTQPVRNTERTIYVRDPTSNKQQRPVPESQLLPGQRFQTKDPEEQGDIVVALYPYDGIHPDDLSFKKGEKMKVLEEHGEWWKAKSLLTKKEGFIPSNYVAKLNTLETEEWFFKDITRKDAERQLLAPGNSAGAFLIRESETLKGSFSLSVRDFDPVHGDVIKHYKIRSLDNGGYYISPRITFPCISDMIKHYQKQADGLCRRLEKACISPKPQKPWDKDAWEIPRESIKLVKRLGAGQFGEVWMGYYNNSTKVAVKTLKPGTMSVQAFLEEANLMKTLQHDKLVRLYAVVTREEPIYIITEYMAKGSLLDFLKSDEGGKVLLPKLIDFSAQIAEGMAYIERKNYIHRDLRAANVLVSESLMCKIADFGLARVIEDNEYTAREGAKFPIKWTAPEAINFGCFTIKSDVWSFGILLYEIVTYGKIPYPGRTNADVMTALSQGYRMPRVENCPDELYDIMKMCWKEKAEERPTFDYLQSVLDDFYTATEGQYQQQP

[29] = Apparent volume of distribution during terminal phase in human at 100 mg, po BID administered for 8 days by LC-MS/MS analysis; assay type: ADME, organism-based; conditions: in vivo, time 8 day, read-out: Vz/F; summary of the method: as §1
[30] = Apparent volume of distribution during terminal phase in human at 100 mg, po administered for 8 days by LC-MS/MS analysis; assay type: ADME, organism-based; conditions: in vivo, time 8 day, read-out: Vz/F; summary of the method: as §1
[31] = Apparent oral clearance in human at 175 mg, po administered for 8 days by LC-MS/MS analysis; assay type: ADME, organism-based; conditions: in vivo, time 8 day; summary of the method: as §1

CC#CC(=O)N1CCC[C@H]1c1nc(-c2ccc(C(=O)Nc3ccccn3)cc2)c2c(N)nccn12 [ACALABRUTINIB]
half-life [1]: 1.39 h | AUC at 192 h [2]: 1160 ng·h/mL | AUC at 192 h [3]: 602 ng·h/mL | k el at 192 h [4]: 0.00017 s⁻¹ | half-life [5]: 1.02 h | Tmax [6]: 0.64 h | Cmax [7]: 1350 ng/mL | AUC(0-inf) [8]: 2310 ng·h/mL | Tmax [9]: 1.1 h | Drug uptake [10]: Dose-Dependent Effect | CL/F [11]: 2170 mL/min | half-life [12]: 1.16 h | AUC at 192 h [13]: 926 ng·h/mL | AUC at 192 h [14]: 1140 ng·h/mL | k el at 192 h [15]: 0.000188 s⁻¹ | AUC at 192 h [16]: 2310 ng·h/mL | AUC(0-inf) [17]: 927 ng·h/mL | IC50 [18]: > 1000 nM | half-life [19]: 0.941 h | inhibition [20]: inactive | Vd/F [21]: 179 L | IC50 [22]: > 1000 nM | AUC(0-inf) [23]: 603 ng·h/mL | AUC at 192 h [24]: 1730 ng·h/mL | AUC at 192 h [25]: 603 ng·h/mL | Cmax [26]: 805 ng/mL | Vd/F [27]: 317 L | IC50 [28]: > 1000 nM | Vd/F [29]: 361 L | Vd/F [30]: 308 L | CL/F [31]: 3550 mL/min
